Assay results from ChEMBL document CHEMBL2176978, “Fragment-based discovery of bromodomain inhibitors part 2: optimization of phenylisoxazole sulfonamides” (J Med Chem, 2012).

Tests used:
[1] = target: T1, Bromodomain-containing protein 4 (Homo sapiens, UniProt O60885); assay: Inhibition of His6FLAG-tagged BRD4-BD1 expressed in Escherichia coli assessed as change in melting temperature at 100 uM by thermal shift assay
In short: (§1)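 Thermal melt: protein heated with or without 100 μM compound, at least duplicate; Sypro orange at 1:1000 in PBS with 10% glycerol; ramp 1 °C/min, fluorescence read every 0.5 °C; ΔTm reported.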

[2] = target: T2, E3 ubiquitin-protein ligase TRIM33 (Homo sapiens) (UniProt Q9UPN9); assay: Inhibition of His6FLAG-tagged TRIM33 isoform B expressed in Escherichia coli assessed as change in melting temperature at 100 uM by thermal shift assay; in short: as §1
T2 sequence (whole entry): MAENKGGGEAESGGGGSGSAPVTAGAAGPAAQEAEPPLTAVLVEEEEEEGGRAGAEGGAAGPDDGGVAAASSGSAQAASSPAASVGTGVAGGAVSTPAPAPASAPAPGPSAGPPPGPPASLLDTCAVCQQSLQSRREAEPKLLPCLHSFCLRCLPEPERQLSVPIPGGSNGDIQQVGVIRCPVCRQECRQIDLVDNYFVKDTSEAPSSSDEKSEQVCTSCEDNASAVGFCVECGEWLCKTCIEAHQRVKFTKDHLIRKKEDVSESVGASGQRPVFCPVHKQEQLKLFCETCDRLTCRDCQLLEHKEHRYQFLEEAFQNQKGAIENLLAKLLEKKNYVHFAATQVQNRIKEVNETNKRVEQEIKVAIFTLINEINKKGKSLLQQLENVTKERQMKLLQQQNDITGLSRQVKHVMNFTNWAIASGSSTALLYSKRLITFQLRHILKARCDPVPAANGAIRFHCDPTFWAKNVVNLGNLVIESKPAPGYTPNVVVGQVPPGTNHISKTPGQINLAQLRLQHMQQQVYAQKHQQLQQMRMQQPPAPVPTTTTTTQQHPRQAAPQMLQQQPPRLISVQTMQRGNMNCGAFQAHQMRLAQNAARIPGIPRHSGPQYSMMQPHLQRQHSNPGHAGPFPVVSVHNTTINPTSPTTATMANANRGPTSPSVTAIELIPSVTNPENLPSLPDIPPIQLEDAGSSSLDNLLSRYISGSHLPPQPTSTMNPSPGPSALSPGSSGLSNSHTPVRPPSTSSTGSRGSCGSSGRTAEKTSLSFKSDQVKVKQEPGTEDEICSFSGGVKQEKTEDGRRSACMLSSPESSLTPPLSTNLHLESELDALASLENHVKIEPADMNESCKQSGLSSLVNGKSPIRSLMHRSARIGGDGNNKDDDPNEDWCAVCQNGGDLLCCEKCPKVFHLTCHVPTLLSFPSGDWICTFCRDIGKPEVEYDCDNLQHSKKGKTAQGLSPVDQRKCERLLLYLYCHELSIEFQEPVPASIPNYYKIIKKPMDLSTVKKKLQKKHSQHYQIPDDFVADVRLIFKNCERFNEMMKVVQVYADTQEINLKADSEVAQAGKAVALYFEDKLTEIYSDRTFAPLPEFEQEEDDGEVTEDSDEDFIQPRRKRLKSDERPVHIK

[3] = target: T1, Bromodomain-containing protein 4; assay: Inhibition of His6FLAG-tagged BRD4-BD12 expressed in Escherichia coli assessed as change in melting temperature at 100 uM by thermal shift assay; in short: as §1
[4] = target: Bromodomain adjacent to zinc finger domain protein 2B (Homo sapiens) (UniProt Q9UIF8); assay: Inhibition of His6FLAG-tagged BAZ2B expressed in Escherichia coli assessed as change in melting temperature at 100 uM by thermal shift assay; in short: as §1
[5] = target: CREB-binding protein (Homo sapiens) (UniProt Q92793); assay: Inhibition of His6FLAG-tagged CREBBP expressed in Escherichia coli assessed as change in melting temperature at 100 uM by thermal shift assay; in short: as §1
[6] = target: T3, Bromodomain-containing protein 1 (Homo sapiens) (UniProt O95696); assay: Inhibition of His6FLAG-tagged BRD1 expressed in Escherichia coli assessed as change in melting temperature at 100 uM by thermal shift assay; in short: as §1
T3 sequence (whole entry): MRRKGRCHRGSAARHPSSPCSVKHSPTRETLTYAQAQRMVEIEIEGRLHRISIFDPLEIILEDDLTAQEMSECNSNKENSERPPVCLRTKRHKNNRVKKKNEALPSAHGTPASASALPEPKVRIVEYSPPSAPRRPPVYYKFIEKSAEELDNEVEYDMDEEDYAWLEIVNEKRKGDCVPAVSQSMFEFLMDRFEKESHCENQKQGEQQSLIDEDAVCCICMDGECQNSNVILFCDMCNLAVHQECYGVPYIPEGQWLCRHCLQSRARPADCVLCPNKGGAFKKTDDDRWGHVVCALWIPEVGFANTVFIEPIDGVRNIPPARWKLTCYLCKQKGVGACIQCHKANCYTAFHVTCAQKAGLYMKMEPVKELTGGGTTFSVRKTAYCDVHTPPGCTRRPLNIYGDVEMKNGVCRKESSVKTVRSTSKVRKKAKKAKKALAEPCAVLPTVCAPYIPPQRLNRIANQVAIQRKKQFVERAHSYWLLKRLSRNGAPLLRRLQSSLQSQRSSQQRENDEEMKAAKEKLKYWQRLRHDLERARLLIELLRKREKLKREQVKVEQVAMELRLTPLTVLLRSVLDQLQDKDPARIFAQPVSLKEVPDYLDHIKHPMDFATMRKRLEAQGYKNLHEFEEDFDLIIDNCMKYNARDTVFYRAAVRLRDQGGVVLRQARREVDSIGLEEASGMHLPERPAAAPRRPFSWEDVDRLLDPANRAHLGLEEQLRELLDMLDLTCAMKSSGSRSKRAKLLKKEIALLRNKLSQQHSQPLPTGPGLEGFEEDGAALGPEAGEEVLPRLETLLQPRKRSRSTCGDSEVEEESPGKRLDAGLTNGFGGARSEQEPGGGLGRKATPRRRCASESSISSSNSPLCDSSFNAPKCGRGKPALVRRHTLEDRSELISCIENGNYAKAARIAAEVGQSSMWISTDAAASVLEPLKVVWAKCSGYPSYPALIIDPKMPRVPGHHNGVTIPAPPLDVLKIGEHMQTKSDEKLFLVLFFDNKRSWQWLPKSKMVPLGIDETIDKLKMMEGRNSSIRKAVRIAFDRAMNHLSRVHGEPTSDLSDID

CREB-binding protein (Homo sapiens), sequence (Q92793 2-2442 limits assumed): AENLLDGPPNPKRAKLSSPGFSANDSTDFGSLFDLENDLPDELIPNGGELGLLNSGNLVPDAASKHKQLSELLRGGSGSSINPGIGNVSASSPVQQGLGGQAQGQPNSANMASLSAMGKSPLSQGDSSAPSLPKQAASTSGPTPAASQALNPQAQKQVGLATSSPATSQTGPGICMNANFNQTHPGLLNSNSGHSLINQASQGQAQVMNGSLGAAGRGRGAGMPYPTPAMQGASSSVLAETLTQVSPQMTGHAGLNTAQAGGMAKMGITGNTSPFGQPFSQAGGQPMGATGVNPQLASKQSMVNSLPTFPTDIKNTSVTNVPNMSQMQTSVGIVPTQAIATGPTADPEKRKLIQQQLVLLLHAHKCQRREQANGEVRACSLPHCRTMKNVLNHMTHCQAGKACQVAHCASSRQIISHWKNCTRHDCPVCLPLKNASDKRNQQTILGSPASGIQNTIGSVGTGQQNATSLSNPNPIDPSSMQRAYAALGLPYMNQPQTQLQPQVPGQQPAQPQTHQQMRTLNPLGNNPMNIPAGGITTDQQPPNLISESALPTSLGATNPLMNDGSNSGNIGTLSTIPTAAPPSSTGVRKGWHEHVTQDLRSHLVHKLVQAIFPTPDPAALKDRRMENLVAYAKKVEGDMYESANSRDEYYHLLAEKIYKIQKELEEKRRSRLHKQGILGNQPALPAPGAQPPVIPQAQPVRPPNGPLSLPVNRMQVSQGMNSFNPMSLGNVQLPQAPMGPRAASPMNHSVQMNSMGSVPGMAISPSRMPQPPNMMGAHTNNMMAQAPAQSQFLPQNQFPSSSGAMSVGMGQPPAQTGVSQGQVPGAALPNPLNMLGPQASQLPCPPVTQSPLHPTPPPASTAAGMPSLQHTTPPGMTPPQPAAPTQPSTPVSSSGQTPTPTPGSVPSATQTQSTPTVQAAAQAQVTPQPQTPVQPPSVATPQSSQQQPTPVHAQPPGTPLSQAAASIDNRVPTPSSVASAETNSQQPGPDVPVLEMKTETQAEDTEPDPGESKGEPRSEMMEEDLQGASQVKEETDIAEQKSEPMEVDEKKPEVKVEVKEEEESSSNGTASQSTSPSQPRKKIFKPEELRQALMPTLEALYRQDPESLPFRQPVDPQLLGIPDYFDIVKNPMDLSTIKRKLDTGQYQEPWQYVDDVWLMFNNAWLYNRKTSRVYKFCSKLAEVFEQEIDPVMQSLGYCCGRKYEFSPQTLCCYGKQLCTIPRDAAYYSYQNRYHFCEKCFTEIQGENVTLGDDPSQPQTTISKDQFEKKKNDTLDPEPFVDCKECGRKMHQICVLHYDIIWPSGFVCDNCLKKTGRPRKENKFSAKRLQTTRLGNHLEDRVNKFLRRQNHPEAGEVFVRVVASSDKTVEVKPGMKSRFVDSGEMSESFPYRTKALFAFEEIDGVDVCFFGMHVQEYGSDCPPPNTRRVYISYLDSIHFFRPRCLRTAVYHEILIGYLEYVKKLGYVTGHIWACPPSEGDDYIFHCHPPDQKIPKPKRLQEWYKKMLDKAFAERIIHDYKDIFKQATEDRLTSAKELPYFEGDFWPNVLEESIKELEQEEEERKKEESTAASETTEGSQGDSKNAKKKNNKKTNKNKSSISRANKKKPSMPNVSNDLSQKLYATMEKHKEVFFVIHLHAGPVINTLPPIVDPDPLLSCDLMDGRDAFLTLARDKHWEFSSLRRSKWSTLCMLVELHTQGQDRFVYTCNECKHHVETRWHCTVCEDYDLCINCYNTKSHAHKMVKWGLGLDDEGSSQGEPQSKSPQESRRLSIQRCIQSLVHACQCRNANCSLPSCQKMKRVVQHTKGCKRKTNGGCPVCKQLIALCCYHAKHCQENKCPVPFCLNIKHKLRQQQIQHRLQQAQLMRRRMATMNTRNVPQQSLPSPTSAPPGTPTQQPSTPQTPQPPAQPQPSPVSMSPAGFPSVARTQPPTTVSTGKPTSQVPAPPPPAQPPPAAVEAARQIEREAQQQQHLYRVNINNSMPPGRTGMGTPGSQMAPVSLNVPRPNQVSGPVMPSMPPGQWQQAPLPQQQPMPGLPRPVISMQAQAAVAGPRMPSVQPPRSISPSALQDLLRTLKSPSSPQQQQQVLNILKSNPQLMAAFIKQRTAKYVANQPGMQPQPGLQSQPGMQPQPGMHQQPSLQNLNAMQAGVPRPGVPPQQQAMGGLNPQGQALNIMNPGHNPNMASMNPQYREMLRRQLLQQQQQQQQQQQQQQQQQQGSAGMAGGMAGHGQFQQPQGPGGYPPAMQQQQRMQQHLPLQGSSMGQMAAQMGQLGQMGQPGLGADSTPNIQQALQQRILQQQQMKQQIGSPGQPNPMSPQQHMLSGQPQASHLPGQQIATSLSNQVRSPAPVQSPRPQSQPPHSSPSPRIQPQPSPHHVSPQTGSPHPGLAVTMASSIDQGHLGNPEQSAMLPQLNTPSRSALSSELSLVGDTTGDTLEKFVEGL
Bromodomain adjacent to zinc finger domain protein 2B (Homo sapiens), sequence (Q9UIF8 whole entry, the tested form may be a part): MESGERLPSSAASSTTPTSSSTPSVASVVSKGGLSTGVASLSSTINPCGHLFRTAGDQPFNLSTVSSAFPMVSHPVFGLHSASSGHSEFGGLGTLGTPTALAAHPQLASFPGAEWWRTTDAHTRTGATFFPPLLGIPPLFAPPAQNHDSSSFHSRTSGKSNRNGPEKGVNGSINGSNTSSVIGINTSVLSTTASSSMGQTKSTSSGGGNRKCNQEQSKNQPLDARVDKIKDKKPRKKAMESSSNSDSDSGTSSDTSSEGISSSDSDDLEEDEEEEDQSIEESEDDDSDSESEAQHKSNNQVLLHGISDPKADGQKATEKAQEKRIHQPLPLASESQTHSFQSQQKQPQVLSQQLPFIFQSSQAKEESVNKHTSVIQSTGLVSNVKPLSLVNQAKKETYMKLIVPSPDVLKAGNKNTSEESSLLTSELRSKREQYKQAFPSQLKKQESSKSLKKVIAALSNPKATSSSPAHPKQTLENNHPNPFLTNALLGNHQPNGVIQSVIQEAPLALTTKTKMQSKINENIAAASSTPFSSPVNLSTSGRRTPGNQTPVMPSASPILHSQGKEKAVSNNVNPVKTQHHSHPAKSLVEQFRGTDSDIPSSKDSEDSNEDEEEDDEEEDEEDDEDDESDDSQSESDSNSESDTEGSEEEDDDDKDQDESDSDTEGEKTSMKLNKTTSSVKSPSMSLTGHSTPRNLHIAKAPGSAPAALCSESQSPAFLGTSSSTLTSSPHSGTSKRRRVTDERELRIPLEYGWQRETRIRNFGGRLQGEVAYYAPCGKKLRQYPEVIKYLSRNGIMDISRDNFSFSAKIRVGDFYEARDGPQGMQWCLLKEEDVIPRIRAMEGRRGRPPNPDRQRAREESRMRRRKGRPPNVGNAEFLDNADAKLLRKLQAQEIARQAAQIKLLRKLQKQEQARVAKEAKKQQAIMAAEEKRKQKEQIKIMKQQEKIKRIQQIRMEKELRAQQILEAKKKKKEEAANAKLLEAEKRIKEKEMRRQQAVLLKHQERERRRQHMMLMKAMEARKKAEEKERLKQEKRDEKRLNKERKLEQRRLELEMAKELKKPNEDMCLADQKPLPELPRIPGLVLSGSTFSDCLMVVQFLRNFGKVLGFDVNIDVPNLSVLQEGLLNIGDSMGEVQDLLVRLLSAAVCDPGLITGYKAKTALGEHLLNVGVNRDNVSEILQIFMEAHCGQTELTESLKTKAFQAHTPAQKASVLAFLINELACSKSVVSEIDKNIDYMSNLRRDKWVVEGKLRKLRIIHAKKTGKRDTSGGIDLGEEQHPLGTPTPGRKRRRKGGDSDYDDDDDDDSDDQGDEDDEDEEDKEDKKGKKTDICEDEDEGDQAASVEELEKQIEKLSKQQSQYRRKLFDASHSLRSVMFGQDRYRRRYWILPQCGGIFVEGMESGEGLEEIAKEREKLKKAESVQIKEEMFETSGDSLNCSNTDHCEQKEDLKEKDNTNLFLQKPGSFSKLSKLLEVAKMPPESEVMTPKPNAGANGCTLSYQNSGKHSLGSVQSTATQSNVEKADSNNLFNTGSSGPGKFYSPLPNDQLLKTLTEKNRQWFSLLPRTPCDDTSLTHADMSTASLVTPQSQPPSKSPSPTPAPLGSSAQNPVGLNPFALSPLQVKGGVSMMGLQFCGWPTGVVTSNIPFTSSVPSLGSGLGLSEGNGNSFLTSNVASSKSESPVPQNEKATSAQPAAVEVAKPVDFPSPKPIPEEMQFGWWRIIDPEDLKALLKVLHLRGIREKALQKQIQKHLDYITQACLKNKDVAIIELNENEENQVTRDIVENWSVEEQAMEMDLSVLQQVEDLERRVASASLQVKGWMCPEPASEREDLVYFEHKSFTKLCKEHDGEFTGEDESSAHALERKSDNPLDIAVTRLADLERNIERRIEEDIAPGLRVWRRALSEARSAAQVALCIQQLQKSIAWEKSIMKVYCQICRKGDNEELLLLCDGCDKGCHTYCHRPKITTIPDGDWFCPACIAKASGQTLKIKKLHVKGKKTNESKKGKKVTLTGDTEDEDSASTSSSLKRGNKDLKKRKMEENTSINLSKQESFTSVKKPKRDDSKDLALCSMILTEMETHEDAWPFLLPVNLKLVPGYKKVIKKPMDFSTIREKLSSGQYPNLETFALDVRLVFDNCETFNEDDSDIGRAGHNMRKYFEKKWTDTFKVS

ΔTm [1]	ΔTm [2]	ΔTm [3]	ΔTm [4]	ΔTm [5]	ΔTm [6]	SMILES
2 °C	< 1 °C	5 °C	< 1 °C	1.5 °C	< 1 °C	Cc1noc(C)c1-c1ccc(OCCCN2CCOCC2)c(S(=O)(=O)NC2CCCC2)c1
2 °C	< 1 °C	5 °C	< 1 °C	< 1 °C	< 1 °C	Cc1ccc(-c2c(C)noc2C)cc1S(=O)(=O)NC1CCCC1
